High-throughput results from PubChem.
KCNK9 inh – KCNK9 potassium channel inhibitors, primary screen, HEK293 cells, thallium flux; Potassium channel subfamily K member 9 (Homo sapiens), Q9NPC2; FluxOR thallium flux fluorescence; stronger effect = lower value; B-score at 10 µM; 310,000 compounds, 1.2% hits;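 active = ratio B-score over 3 SD below the library mean, with starting fluorescence within 5 SD of its mean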;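 also: negative B-score means less thallium flux so channel inhibition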
Kir21 block – inhibitors of mouse Kir2.1 inward-rectifier potassium channel; B-score at 10 µM; HEK293-Kir2.1, FluxOR thallium flux fluorescence; stronger effect = lower value; AID 1672, 2009; 310,000 compounds, 0.85% hits;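 active = fluorescence ratio B-score at or below minus 3 SD of library scores, with starting-brightness B-score within 2 SD, cut at about -4.2 in these data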;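 also: channel flux triggered by added potassium and thallium sulfate stimulus; B-score of peak minus minimum fluorescence over baseline after thallium stimulus; more negative B-score means stronger Kir2.1 block with less thallium influx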
KCNK3 inh – human KCNK3 channel inhibitors, primary screen, CHO cells, FluxOR thallium flux, B-score | Potassium channel subfamily K member 3 (Homo sapiens), O14649 | FluxOR fluorescence; stronger effect = lower value | B-score at 10 µM | 340,000 compounds, 0.84% hits | AID 602410, 2012;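 active = B-score under library mean minus 4 SD, starting fluorescence ratio at most library mean plus 5 SD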;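 also: more negative B-score means stronger inhibition of thallium flux through KCNK3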
KCNQ1 inh – inhibitors of human KCNQ1 channel, primary screen, cell-based, thallium flux, high-throughput. Potassium voltage-gated channel subfamily KQT member 1 (Homo sapiens), P51787. CHO-K1 KCNQ1, FluxOR thallium flux fluorescence; stronger effect = higher value. B-score at 10 µM. 310,000 compounds, 1.3% hits;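 active = compounds whose thallium flux B-score, printed positive for inhibition, exceeds three library SD while starting fluorescence stays within three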;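 also: channel opened by potassium depolarization with thallium stimulus after 20 min compound exposure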
hERG rescue – hERG rescue from dofetilide block, primary screen, cell-based, CHO-hERG, FluxOR thallium flux, dofetilide IC70. Voltage-gated inwardly rectifying potassium channel KCNH2 (Homo sapiens), Q12809. dofetilide IC70 present. activation (rescue from dofetilide block), less the hit threshold, % at 10 µM. 310,000 compounds, 0.51% hits. AID 1511, 2009;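 active = activation above the mean of controls blocked by dofetilide plus 5 SD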;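 also: thallium influx through hERG after potassium depolarization seen as dye fluorescence rise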
KCNQ1 pot – potentiators or activators of KCNQ1 channel, primary screen, cell-based, thallium flux, high-throughput. B-score at 10 µM. 310,000 compounds, 0.35% hits. Potassium voltage-gated channel subfamily KQT member 1 (Homo sapiens), P51787. CHO-K1 KCNQ1, thallium flux FluxOR fluorescence; stronger effect = higher value;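 active = fluorescence ratio B-score, a plate-corrected score, at least three library SD, with initial intensity B-score within 5 SD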
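Assay system: CHO-K1 cells stably expressing KCNQ1. Medium: assay buffer for compound exposure, DMSO matched across wells. Timing: 37 °C overnight plating, 90-min dark dye load, 20-min compound pretreatment. Signal: kinetic FluxOR fluorescence, 10 s baseline plus 110 s post-stimulus.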
KCNK9 inh conf – KCNK9 potassium channel inhibitors, confirmation, HEK293 cells, thallium flux, duplicate. shares compounds with KCNK9 inh. FluxOR thallium flux fluorescence. inhibition, % at 10 µM. 4,900 compounds, 43% hits. AID 492992, 2010;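 active = thallium signal inhibited by more than 5 SD of the compound-free buffer control wells, on both duplicate plates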;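 also: 0% = assay buffer control wells without compound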
Kir2-1 spec – mouse Kir2.1 channel inhibition, confirmation, selectivity assay for KCNK9 modulator project, cell-based, HEK293, thallium flux. 4,900 compounds, 4% hits. Kir2.1 cells, FluxOR thallium flux fluorescence. inhibition, % at 10 µM. shares compounds with KCNK9 inh. AID 492993, 2010;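 active = thallium signal drop more than 5 SD beyond the mean of the no-compound control wells, seen in both duplicate plates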;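 also: signal is fluorescence rise after thallium addition divided by baseline fluorescence; plate controls were assay buffer only for no effect and full block by chlorpromazine control for full effect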
KCNK9 uninduced – thallium flux in non-induced HEK293 cells, confirmation, counter-screen for KCNK9 inhibitor project, cell-based, second counter screen, non-induced KCNK9-HEK293. shares compounds with KCNK9 inh. FluxOR thallium flux. inhibition, % at 10 µM. 4,900 compounds, 40% hits. AID 492997, 2010;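 active = thallium signal drop beyond 5 SD of the untreated control mean, on both duplicate plates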;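 also: plate controls were buffer only IC0 wells for no effect and SID17386958 at its maximal inhibitory level for full effect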
The depositor's hits bear a star; i = inactive; nt = no result given. Compounds with a hit are over-represented: about 3.7% of the library has one in this group of screens.

SMILES	KCNK9 inh	Kir21 block	KCNK3 inh	KCNQ1 inh	hERG rescue	KCNQ1 pot	KCNK9 inh conf	Kir2-1 spec	KCNK9 uninduced
Cc1ccc(C)c(Oc2cc(NN3CCCCC3)c([N+](=O)[O-])cc2[N+](=O)[O-])c1	-10.6*	-1.11	i	i	-7.7	i	32.0%*	i	i
Cc1ccccc1N=C(NOCc1ccc(Cl)cc1Cl)c1nonc1N	-16.1*	1.47	i	i	-11.4	i	81.5%*	i	46.0%*
Cc1ccccc1COC(=O)CNC(=O)c1sc2ccccc2c1Cl	i	0.05	i	i	-16.1	i	i	i	i
CN(C)S(=O)(=O)c1ccc(Cl)c(C(=O)NC2CCCCCCC2)c1	i	-0.12	i	i	-7.1	i	nt	nt	nt
CCCN1CCN(C(=S)Nc2sc(CC)cc2C(=O)OC)CC1	i	-1.27	i	i	-13.3	i	i	i	i
Cc1ccc2cc(CN(Cc3ccc(F)cc3)Cc3nnnn3C3CCCC3)c(=O)[nH]c2c1	i	0.29	i	i	-3.0	i	nt	nt	nt
CCOc1ccc2[nH]c(=O)c(CN(Cc3cccs3)Cc3nnnn3C(C)(C)CC)cc2c1	-9.72*	-2.25	-9.91*	i	-18.4	i	34.5%*	i	i
CCCCN(C(=O)c1cccc2c(=O)c(C)c(-c3ccccc3)oc12)c1ccccc1	-10*	0	i	i	-8.8	i	40.5%*	i	33.5%*
Cn1nc(-c2ccccc2)c(CN2CCN(c3ncccn3)CC2)c1Cl	i	-2.71	i	i	-4.5	i	i	i	i
CCCc1cc(-c2nc(-c3ccc(Br)cc3)cs2)ccn1	-10.3*	-0.06	i	i	-6.3	i	i	i	26.5%*
Cc1ccc(C)c(S(=O)(=O)Nc2ccc(C(=O)N3CCCCC3)cc2)c1	i	-0.01	i	i	-7.6	i	nt	nt	nt
CC1=Nc2ccccc2/C1=C/c1c(C)[nH]c2ccccc12	nt	nt	i	nt	nt	nt	nt	nt	nt
CC(Oc1ccc(Cl)cc1Cl)C(=O)Nc1ccc(S(=O)(=O)Nc2cnc3ccccc3n2)cc1 (stereo not drawn)	i	-0.17	nt	i	-6.7	i	i	i	i
O=[N+]([O-])c1ccc(COc2cccc(CNc3ccc(Br)cc3)c2)cc1	-10.2*	1.2	i	i	-15.8	i	i	i	37.0%*
COc1ccc(Cl)cc1C(=O)NCC(=O)OCc1ccccc1	i	-1.13	i	i	-16.4	i	nt	nt	nt
CC(C)c1ccc(C(C(=O)NC2CCCCC2)N(C(=O)c2csnn2)C2CC2)cc1 (stereo not drawn)	i	-0.16	i	i	-4.4	i	nt	nt	nt
COc1ccc2[nH]c(C)c(CCN(Cc3cccs3)C(=S)Nc3cccc(F)c3)c2c1	-14.1*	0.94	-12.2*	i	-19.8	i	55.0%*	i	31.0%*
CCC1=NN2C(=N)/C(=C\c3cccn3-c3ccc(Cl)cc3)C(=O)N=C2S1	i	0.76	i	i	-6.5	i	i	i	i
